Experimental data published in ChEMBL document CHEMBL4028906, “Allosteric Inhibitors of SHP2 with Therapeutic Potential for Cancer Treatment” (J Med Chem, 2017).
Active and inactive are the calls of the source. The rule behind the calls is not given here.

Legend:
[1] = molecular target: Dual specificity protein phosphatase 6 (Homo sapiens, UniProt Q16828); assay: Inhibition of MKP3 (unknown origin) expressed in Escherichia coli BL21(DE3) using DIFMUP as substrate preincubated for 20 mins followed by substrate addition measured after 20 mins by phosphatase assay
Method in brief: (§1)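 Phosphatases purified from E. coli and run as for SHP2 E76A: 20 min room-temperature preincubation with compound in 0.1 M sodium acetate pH 5.0, then DIFMUP at each enzyme's Km, 20 min, fluorescence 358/455 nm. Eight 3-fold dilutions in duplicate; IC50 from at least three independent experiments.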

[2] = molecular target: Tyrosine-protein phosphatase non-receptor type 2 (Homo sapiens, UniProt P17706); assay: Inhibition of TC-PTP (unknown origin) expressed in Escherichia coli BL21(DE3) using DIFMUP as substrate preincubated for 20 mins followed by substrate addition measured after 20 mins by phosphatase assay; method in brief: as §1
[3] = molecular target: T1, Tyrosine-protein phosphatase non-receptor type 11 (Homo sapiens) (UniProt Q06124); assay: Inhibition of SHP2 in human SF268 cells assessed as downregulation of YAP-mediated ANKRD1 gene expression ay 10 to 20 uM after 2 hrs by qRT-PCR analysis; type: cell-based
T1 sequence (whole entry): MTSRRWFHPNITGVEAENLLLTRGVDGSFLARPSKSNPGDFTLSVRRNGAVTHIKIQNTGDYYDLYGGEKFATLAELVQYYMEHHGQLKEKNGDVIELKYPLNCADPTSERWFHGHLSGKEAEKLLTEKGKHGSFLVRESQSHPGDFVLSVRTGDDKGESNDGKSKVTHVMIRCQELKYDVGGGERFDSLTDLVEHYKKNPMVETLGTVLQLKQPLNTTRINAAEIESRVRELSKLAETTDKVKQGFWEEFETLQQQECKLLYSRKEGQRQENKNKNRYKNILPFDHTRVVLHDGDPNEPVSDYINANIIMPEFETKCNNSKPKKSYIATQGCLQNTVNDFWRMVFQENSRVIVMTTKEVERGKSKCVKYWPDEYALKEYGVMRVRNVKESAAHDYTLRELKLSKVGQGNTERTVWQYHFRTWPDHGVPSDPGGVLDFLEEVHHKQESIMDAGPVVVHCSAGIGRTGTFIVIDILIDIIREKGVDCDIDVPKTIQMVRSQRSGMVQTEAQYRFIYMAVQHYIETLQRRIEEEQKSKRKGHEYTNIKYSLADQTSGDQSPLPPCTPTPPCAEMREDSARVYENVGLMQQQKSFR
Method in brief: (§2)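 SF268 cells exposed to DMSO, 10 μM or 20 μM inhibitor for 2 h. RNA extracted, reverse-transcribed, and CTGF, CYR61, ANKRD1 and YAP mRNA quantified by qPCR; mean±s.d., n=3.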

[4] = test system: Mus musculus; assay: Toxicity in BALB/c mouse xenografted with human MV4-11 cells assessed as effect on body weight at 10 to 30 mg/kg administered qd via oral gavage measured twice weekly; type: organism-based; settings: in vivo
Method in brief: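 Female BALB/c nude mice implanted subcutaneously with 5×10^6 MV4;11 cells in 50% matrigel/PBS. At about 230 mm³, mice randomized to vehicle, 10 or 30 mg/kg (10 ml/kg) once daily by oral gavage. Body weight and caliper tumor dimensions measured twice weekly; mean±sem.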

[5] = AUC in nu/nu nude mouse at 10 mg/kg, po measured up to 24 hrs postdose by LC/MS/MS analysis; type: ADME, organism-based; set-up: dose 10 mg/kg, time < 24 hr, route oral; settings: in vivo
Method in brief: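 Female nu/nu nude mice dosed IV via tail vein at 5 mg/kg or orally at 10 mg/kg. Blood sampled at 0.083, 0.25, 0.5, 1, 2, 4, 8 and 24 h post-dose (orbital sinus, terminal cardiac puncture; EDTA-2K). Plasma separated at 4 °C, precipitated with acetonitrile containing internal standard, quantified by LC/MS/MS.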

[6] = test system: THP-1; assay: Antiproliferative activity against human THP1 cells at 3 to 6 uM after 2 days by CellTiter-Glo assay; type: functional, cell-based
Method in brief: (§3)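 3000 cells/well in 96-well plates, grown overnight, then inhibitor at indicated concentrations for 2 days (48 h). Viability by CellTiter-Glo; mean±s.d., n=3.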

[7] = species on record: Homo sapiens; assay: Selectivity ratio of IC50 for TC-PTP (unknown origin) expressed in Escherichia coli BL21(DE3) to IC50 for SHP2 E76A mutant (unknown origin) expressed in Escherichia coli BL21(DE3)
Method in brief: (§4)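 Ratio of IC50 values from one DIFMUP fluorescence assay (Ex/Em 358/455), room temperature, 0.1 M sodium acetate pH 5.0. His-tagged SHP2 E76A (1.5 nM) or counter-phosphatase purified from E. coli, preincubated 20 min with compound (eight 3-fold dilutions), then DIFMUP added for 20 min. DIFMUP was at Km for each counter-phosphatase. Duplicates; IC50 from at least three independent experiments.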

[8] = species on record: Homo sapiens; assay: Allosteric inhibition of SHP2 E76A mutant (unknown origin) assessed as reduction in SHP2-mediated YAP Y357 peptide dephosphorylation. preincubated for 15 mins before YAP pY357 peptide addition and measured after 15 mins post substrate addition
Method in brief: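 Purified SHP2 E76A (1.5 nM) preincubated 15 min with 20 μM inhibitor in 20 mM Tris-HCl pH 7.4, 100 mM NaCl, 1 mM EDTA, 2 mM DTT. 100 μM YAP pY357 peptide added for 15 min. Enzyme removed on 30 kD filters; products dot-blotted and probed with p-YAP(Y357) antibody (1:1000) with ECL detection.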

[9] = molecular target: T1, Tyrosine-protein phosphatase non-receptor type 11 (Homo sapiens); assay: Allosteric inhibition of SHP2 in human SF268 cells assessed as downregulation of YAP-mediated CYR61 gene expression ay 10 to 20 uM after 2 hrs by qRT-PCR analysis; type: cell-based; method in brief: as §2
[10] = species on record: Homo sapiens; assay: Selectivity ratio of IC50 for SHP1 (unknown origin) expressed in Escherichia coli BL21(DE3) to IC50 for SHP2 E76A mutant (unknown origin) expressed in Escherichia coli BL21(DE3); method in brief: as §4
[11] = molecular target: T1, Tyrosine-protein phosphatase non-receptor type 11 (Homo sapiens); assay: Allosteric inhibition of SHP2 in human SF268 cells assessed as upregulation of YAP phosphorylation up to 20 uM after 2 hrs by Western blot analysis; type: cell-based
Method in brief: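 SF268 cells given DMSO or inhibitor for 2 h. YAP immunoprecipitated and immunoblotted with pY-100 phosphotyrosine antibody, which detects the single YXXP tyrosine Y357.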

[12] = molecular target: T1, Tyrosine-protein phosphatase non-receptor type 11 (Homo sapiens); assay: Allosteric inhibition of SHP2 in human NCI-H661 cells assessed as downregulation of ERK1/2 activation at 10 uM by Western blot analysis; type: cell-based; settings: TDE = time-dependent effect
[13] = test system: KMS-11; assay: Antiproliferative activity against human KMS11 cells at 3 to 6 uM after 2 days by CellTiter-Glo assay; type: functional, cell-based; method in brief: as §3
[14] = molecular target: T1, Tyrosine-protein phosphatase non-receptor type 11 (Homo sapiens); assay: Allosteric inhibition of SHP2 in human NCI-H1975 cells harboring EGFR T790M mutant assessed as downregulation of ERK1/2 phosphorylation at 10 uM after 2 hrs by DAPI-based fluorescence microscopic analysis; type: cell-based
Method in brief: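 NCI-H1975 cells grown overnight on coverslips, then 10 μM inhibitor for 2 h. Fixed in 4% PFA, permeabilized with 0.4% Triton X-100, BSA-blocked. Phospho-ERK1/2 antibody applied overnight at 4 °C, fluorescent secondary 1 h at room temperature, DAPI mount, fluorescence microscopy. Repeated at least three times.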

Chain of Dual specificity protein phosphatase 6 (Q16828 whole entry): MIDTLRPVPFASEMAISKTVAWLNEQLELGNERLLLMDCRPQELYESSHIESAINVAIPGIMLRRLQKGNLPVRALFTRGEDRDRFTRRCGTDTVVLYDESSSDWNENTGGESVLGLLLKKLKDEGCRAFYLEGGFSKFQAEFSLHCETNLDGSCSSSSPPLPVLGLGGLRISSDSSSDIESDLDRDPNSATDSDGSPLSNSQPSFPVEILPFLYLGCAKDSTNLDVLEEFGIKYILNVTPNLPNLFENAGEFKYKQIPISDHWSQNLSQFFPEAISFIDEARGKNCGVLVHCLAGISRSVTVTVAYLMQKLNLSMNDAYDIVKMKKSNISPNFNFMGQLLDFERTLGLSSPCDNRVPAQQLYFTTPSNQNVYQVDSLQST
Chain of Tyrosine-protein phosphatase non-receptor type 2 (P17706 whole entry): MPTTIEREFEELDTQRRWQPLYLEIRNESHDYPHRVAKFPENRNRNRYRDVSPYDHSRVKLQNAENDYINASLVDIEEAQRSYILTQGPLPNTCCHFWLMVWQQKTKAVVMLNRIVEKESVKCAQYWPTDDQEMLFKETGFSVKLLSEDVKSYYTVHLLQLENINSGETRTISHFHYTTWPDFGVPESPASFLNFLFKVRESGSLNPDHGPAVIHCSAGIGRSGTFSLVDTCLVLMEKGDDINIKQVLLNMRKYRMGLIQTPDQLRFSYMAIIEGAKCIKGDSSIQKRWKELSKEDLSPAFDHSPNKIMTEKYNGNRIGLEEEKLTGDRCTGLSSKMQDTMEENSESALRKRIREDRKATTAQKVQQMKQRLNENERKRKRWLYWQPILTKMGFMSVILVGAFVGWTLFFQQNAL

**Q.** For `CC1(N)CCN(c2nc(-c3ccc4cc(Br)ccc4c3)cs2)CC1`, which IC50 [1] is on record?
**A.** > 100 µM

**Q.** And the IC50 [2]?
**A.** > 100 µM

**Q.** What about the inhibition [3] of the same compound?
**A.** Active

**Q.** What about the Activity [4] of the same compound?
**A.** Non-Toxic

**Q.** What about the AUC at 24 h [5] of the same compound?
**A.** 9.86 µM·h

**Q.** What about the Activity [6] of the same compound?
**A.** Active

**Q.** And the Ratio IC50 [7]?
**A.** > 30

**Q.** And the inhibition [8]?
**A.** Active

**Q.** What about the inhibition [9] of the same compound?
**A.** Active

**Q.** What about the Ratio IC50 [10] of the same compound?
**A.** 48

**Q.** What about the inhibition [11] of the same compound?
**A.** Active

**Q.** What about the inhibition [12] of the same compound?
**A.** Tde

**Q.** What about the Activity [13] of the same compound?
**A.** Active

**Q.** What about the inhibition [14] of the same compound?
**A.** Active
